Results of several laboratories.
Protocols differ between the studies behind these lines.
MET: Hepatocyte growth factor receptor (MET, Homo sapiens, UniProt P08581)
MET Y1235D: Hepatocyte growth factor receptor (MET, Homo sapiens, UniProt P08581, Y1235D)

SMILES | target | effect on | action | method | concentration | measurement | value
CC#CC(=O)N1CCC[C@H]1c1nc(-c2ccc(C(=O)Nc3ccccn3)cc2)c2c(N)nccn12 | MET | enzyme activity | inhibitor | – | 1 µM | inhibition | 17%
N#Cc1ccc(NC(=O)Nc2ccccc2)cc1 | MET | cell-free assay | – | competition with immobilised ligand | 25 µM | remaining binding | 100%
C1=C/COCc2cc(ccc2OCCN2CCCC2)Nc2nccc(n2)-c2cccc(c2)COC/1 | MET Y1235D | binding | – | – | 0.1 µM | remaining binding | 100%
COc1ccc2oc(-c3ccc4nc(N)oc4c3)c/c(=N\c3ccccc3NC(=O)CCN)c2c1 | MET | binding | – | – | 1 µM | remaining binding | 106%
CN1CCN(C(=O)c2ccc(NC(=O)Nc3ccc(N(C)c4ccnc(Nc5ccc(CS(C)(=O)=O)cc5)n4)cc3)cc2)CC1 | MET Y1235D | binding | – | – | 1 µM | remaining binding | 4.4%
CCCCC(=O)Nc1ccc(-c2ccc3ncn(CCC)c(=O)c3c2)cn1 | MET | binding | – | competition with immobilised ligand | 0.5 µM | remaining binding | 96%
C=CC(=O)N1CCC([C@@H]2CCNc3c(C(N)=O)c(-c4ccc(Oc5ccccc5)cc4)nn32)CC1 | MET | cell-free assay | – | – | 1 µM | inhibition | 7%
Cc1cc(O)c(-c2ccc([C@@H](C)CN(C)C)cc2)c2c1[nH]c(=O)c1sccc12 | MET | cell-free assay | inhibitor | – | 0.1 µM | inhibition | -0.782%
Cc1ccc(NC(=O)c2ccnc(C(F)(F)F)c2)cc1-c1cc(OCCO)nc(N2CCOCC2)c1 | MET | binding | – | – | 1 µM | remaining binding | 100%
O=C1C=C(Nc2ccc(OCc3cn(Cc4ccccc4)nn3)cc2)C(=O)c2ccccc21 | MET | enzyme activity | inhibitor | radiometric | 10 µM | inhibition | 18%
C[C@H]1CC[C@H](n2c3cnccc3c3cnc(Nc4ccc5c(n4)CCN(C(=O)CO)C5)nc32)CC1 | MET Y1235D | cell-free assay | – | – | 1 µM | remaining signal | 100%
C#Cc1cnc(Nc2ccnc(CO)c2)nc1Nc1ccccc1S(C)(=O)=NC#N (centres unmarked) | MET | cell-free assay | – | – | 1 µM | remaining signal | 83%
COc1ccc2[nH]c3c4[nH]c5ccc(OC)cc5c4c4c(c3c2c1)C(=O)NC4=O | Hepatocyte growth factor receptor (MET, Homo sapiens, UniProt P08581, M1250T) | binding | – | – | 1 µM | remaining binding | 88%
CC(C)S(=O)(=O)c1ccc2nccc(Nc3ccc4sc(C5CCCC5)nc4c3)c2c1 | MET | enzyme activity | inhibitor | – | 1 µM | activity vs control | 119%
